# In ChEMBL document CHEMBL1123034 (J Med Chem, 1985):
# Legend:
# [1] = target: Neuronal acetylcholine receptor; assay type: tissue-based, Brain
# [2] = target: T1, Neuronal acetylcholine receptor (Rattus norvegicus) (UniProt P04757+P09483+P12389+P12390+P12392+P43144+Q9JLB5+P12391+P43143+P20420+Q05941)
# [3] = target: T1, Neuronal acetylcholine receptor (Rattus norvegicus); experiment: Compounds was evaluate for their ability to enhance (+/-)-[3H]nicotine binding at a dose range 10 E -10 - 10 E -5 M was reported; assay type: protein-complex assay
# Summary of the method: (§1)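 Whole-brain P2 fraction from female Sprague-Dawley rats (200–300 g), prepared at 4 °C, ~2 mg protein per tube. […] Nonspecific binding defined with 10^-2 M (-)-nicotine. Triplicates, usually four homogenates. Enhancement assessed by two-way ANOVA or pooled t-test.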
# [4] = target: Neuronal acetylcholine receptor; experiment: Compound was evaluated for ability to enhance the binding of (+/-)-[3H]nicotine to the rat brain P2 fraction at binding site 1; assay type: tissue-based
# Summary of the method: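 Whole-brain P2 fraction from female Sprague-Dawley rats (200–300 g), prepared at 4 °C, ~2 mg protein per tube. Triplicates, usually four homogenates. Enhancement assessed by two-way ANOVA or pooled t-test.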
# [5] = target: T1, Neuronal acetylcholine receptor (Rattus norvegicus); experiment: Compounds was evaluate for their ability to enhance (+/-)-[3H]nicotine binding at a dose range 10 E -10 - 10 E -7 M was reported; assay type: protein-complex assay
# Summary of the method: (§2)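 Bound ligand collected on poly-L-lysine-soaked glass-fibre filters, washed with cold Hepes and counted by liquid scintillation. Nonspecific binding defined with 10^-2 M (-)-nicotine. Triplicates, usually four homogenates. Enhancement tested by two-way ANOVA with linear/quadratic dose components, or pooled t-test.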
# [6] = target: Neuronal acetylcholine receptor; experiment: Compounds was evaluated in vitro for ability to enhance and inhibit the binding of (+/-)-[3H]nicotine to the rat brain P2 fraction at binding site 1; 10e-10-10e-3
# Summary of the method: as §1
# [7] = target: T1, Neuronal acetylcholine receptor (Rattus norvegicus); remark: listed apart in the source
# [8] = target: T1, Neuronal acetylcholine receptor (Rattus norvegicus); remark: listed apart in the source
# [9] = target: T1, Neuronal acetylcholine receptor (Rattus norvegicus); experiment: Compounds was evaluate for their ability to enhance (+/-)-[3H]nicotine binding at a dose range 10 E -10 - 10 E -6 M was reported; assay type: protein-complex assay
# Summary of the method: as §1
# [10] = target: T1, Neuronal acetylcholine receptor (Rattus norvegicus); experiment: Compounds was evaluate for their ability to enhance (+/-)-[3H]nicotine binding at a dose range 2.5*10e-9-2.5*10e-5 M was reported; assay type: protein-complex assay
# Summary of the method: as §1
# [11] = target: T1, Neuronal acetylcholine receptor (Rattus norvegicus); experiment: Compounds was evaluate for their ability to enhance (+/-)-[3H]nicotine binding at a dose range 10 E -8 - 10 E -4 M was reported; assay type: protein-complex assay
# Summary of the method: as §1
# [12] = target: T1, Neuronal acetylcholine receptor (Rattus norvegicus); experiment: Compounds was evaluate for their ability to enhance (+/-)-[3H]nicotine binding at a dose range 10 E -12- 10 E -5 M was reported; assay type: protein-complex assay
# Summary of the method: as §1
# [13] = target: Neuronal acetylcholine receptor
# [14] = target: T1, Neuronal acetylcholine receptor (Rattus norvegicus); remark: listed apart in the source
# [15] = target: T1, Neuronal acetylcholine receptor (Rattus norvegicus); experiment: Compounds was evaluated for their ability to enhance (+/-)-[3H]nicotine binding at a dose range 10 E -9 - 10 E -6 M was reported; assay type: protein-complex assay
# Summary of the method: as §2
# [16] = target: Neuronal acetylcholine receptor; assay type: tissue-based, Brain; remark: listed apart in the source
# [17] = target: T1, Neuronal acetylcholine receptor (Rattus norvegicus); remark: listed apart in the source
structure (smiles),measurement,setting,value
CCc1ccncc1,Kd,[1],87 µM
Cc1cccc(C)n1,Kd,[1],10000 µM
same,Mean enhancement of binding,[2],3.1
CCCc1ccccn1,Kd,[1],1.7 µM
same,Mean enhancement of binding,[3],15.2
Cc1cccnc1 [3-METHYLPYRIDINE],Kd,[4],1800 µM
CCC1CCCCN1 (stereo not given),Kd,[1],7900 µM
Nc1ccccn1 [2-AMINOPYRIDINE],Kd,[1],200 µM
same,Mean enhancement of binding,[5],12.4
CC1CCCCN1 (stereo not given),Kd,[1],3200 µM
same,Kd,[6],< 0.0001 µM
CC1CCNCC1,Kd,[1],3900 µM
same,Mean enhancement of binding,[2],6.1
OC1CCNCC1,Kd,[1],3000 µM
same,Mean enhancement of binding,[2],4
OC1CCCNC1 (stereo not given),Kd,[1],820 µM
same,Mean enhancement of binding,[2],8.6
C[N+](C)(C)CCOC(N)=O,Mean enhancement of binding,[7],15
CN1[C@@H](CC(=O)c2ccccc2)CCC[C@H]1C[C@H](O)c1ccccc1,Mean enhancement of binding,[8],18.2
CCc1ccccn1,Kd,[1],100 µM
same,Mean enhancement of binding,[9],10.9
CC1CCCNC1 (stereo not given),Kd,[1],890 µM
same,Mean enhancement of binding,[2],5.2
CNC1(C)C2CCC(C2)C1(C)C (stereo not given),Mean enhancement of binding,[10],16.4
CN1CCCCC1,Kd,[1],1200 µM
same,Mean enhancement of binding,[3],10
CCc1cccnc1,Kd,[1],9.5 µM
same,Mean enhancement of binding,[9],5.4
c1ccncc1 [PYRIDINE],Kd,[1],3300 µM
ON1CCCCC1,Kd,[1],6000 µM
same,Mean enhancement of binding,[11],8.5
CN1[C@@H]2CC[C@H]1C[C@@H](OC(=O)C(CO)c1ccccc1)C2 (stereo not given in full),Mean enhancement of binding,[12],14.9
CN1C(=O)CCC1c1cccnc1 (stereo not given),Kd,[1],4700 µM
same,Kd,[4],0.62 µM
Oc1ccccn1,Kd,[1],880 µM
same,Mean enhancement of binding,[2],10
Nc1cccnc1,Kd,[1],380 µM
same,Mean enhancement of binding,[9],2.4
Cc1ccccn1,Kd,[1],0.05 µM
same,Kd,[13],64000 µM
same,Mean enhancement of binding,[14],20.7
CCCC1CCCCN1 (stereo not given),Kd,[1],97 µM
C1CCNCC1 [PIPERIDINE],Kd,[1],0.12 µM
same,Mean enhancement of binding,[15],10.3
same,Kd,[16],69 µM
Cc1ccncc1,Kd,[1],2200 µM
same,Mean enhancement of binding,[2],6.6
CN1CCCC1 [N-METHYL PYRROLIDINE (NMP)],Kd,[1],52 µM
same,Mean enhancement of binding,[9],4.1
CN1CCC(O)CC1,Kd,[1],3400 µM
same,Mean enhancement of binding,[2],13
CN1CCC[C@H]1c1cccnc1,Mean enhancement of binding,[17],4.7
CCN1CCCCC1,Kd,[1],3.3 µM
same,Mean enhancement of binding,[9],23
C1CCNC1 [PYRROLIDINE],Mean enhancement of binding,[9],4.5
